Results on five compounds are retold here after ChEMBL document CHEMBL5712085, “Inhibition of SMYD2 Sensitized Cisplatin to Resistant Cells in NSCLC Through Activating p53 Pathway” (2019).

Active and inactive are the calls of the source. The rule behind the calls is not given here.

The subject of test [1] is NCI-H460. Description: Antitumor activity against human CDDP-resistant NCI-H460 cells xenografted in Balb/c mouse assessed as slight decrease in tumor growth at 40 mg/kg/day i.p. The class given is functional, organism-based. The conditions noted are these: Lung, route ip. The method, boiled down:
(§1)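 Male BALB/c mice aged 7–8 weeks received NCI-H460/CDDP cells (5 × 10^6 in 100 μl PBS) subcutaneously into the right flank. At a mean tumor volume of 100 mm3, mice were randomized (n = 6 per group) to saline, inhibitor 40 mg/kg once daily i.p., CDDP 4.0 mg/kg every 3 days i.p., or the combination. Tumor growth was followed for 2 weeks.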
(Xenograft models place foreign cells or tissue in a host animal.)

For test [2], the system named is NCI-H460. The test can be described thus: Antitumor activity against human CDDP-resistant NCI-H460 cells xenografted in Balb/c mouse assessed as inhibition of tumor growth at 40 mg/kg/day i.p in presence of cisplatin. Format: functional, organism-based. Conditions: Lung, route ip. In outline: as §1
Test [3] deals with Mus musculus. Description: Downregulation of p53K370me protein expression in Balb/c mouse tumor xenografted with CDDP-resistant NCI-H460 cells at 40 mg/kg/day ip by Western blot analysis. Format: functional, organism-based. In outline:
(§2)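 Excised tumors came from NCI-H460/CDDP flank xenografts in male BALB/c mice (saline, inhibitor 40 mg/kg daily i.p., CDDP 4.0 mg/kg every 3 days i.p., or the combination; 2 weeks). They were stored at −80°C. Protein extracts were run on 10–15% SDS-PAGE, transferred to PVDF, probed with primary and HRP secondary antibodies, detected by ECL and normalized to β-actin.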
A general note: Immunoblotting shows a protein as a band on a membrane.

Test [4] relates to Mus musculus. Description: Downregulation of p53K370me protein expression in Balb/c mouse tumor xenografted with CDDP-resistant NCI-H460 cells at 40 mg/kg/day ip by Western blot analysis in presence of cisplatin. Format: functional, organism-based. In outline: as §2
The subject of test [5] is A549. The test can be described thus: Cytotoxicity against human A549 cells assessed as inhibition of cell growth measured after 48 hrs by MTT assay. Format: functional, cell-based. The conditions noted are these: Lung. The method, boiled down: (§3)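 Cells were grown in RPMI-1640 with 10% FBS, seeded at 1 × 10^5 cells/ml, left overnight and treated with a range of concentrations for 48 h. MTT (2.5 mg/ml in PBS) was added for 4 h at 37°C. Plates were centrifuged, the medium removed and the formazan dissolved in DMSO. OD was read at 570 nm.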
(In general: Formazan colour is commonly taken as a measure of viable cells.)

For test [6], the system named is NCI-H460. The test can be described thus: Cytotoxicity against human NCI-H460 cells assessed as inhibition of cell growth measured after 48 hrs by MTT assay. Conditions: Lung. Format: functional, cell-based. The method, boiled down:
as §3

The subject of test [7] is A549. Description: Potentiation of Taxol-induced cytotoxicity in human A549 cells assessed as cell viability at 2 uM measured after 48 hrs by MTT assay. The class given is functional, cell-based. The conditions noted are these: Lung.
For test [8], the system named is A549. The test can be described thus: Potentiation of VCR-induced cytotoxicity in human A549 cells assessed as cell viability at 2 uM measured after 48 hrs by MTT assay. The class given is functional, cell-based. The conditions noted are these: Lung.
In test [9] the test system is NCI-H460. Description: Potentiation of Taxol-induced cytotoxicity in human NCI-H460 cells assessed as cell viability at 2 uM measured after 48 hrs by MTT assay. Format: functional, cell-based. The conditions noted are these: Lung.
Test [10] concerns NCI-H460. Description: Potentiation of VCR-induced cytotoxicity in human NCI-H460 cells assessed as cell viability at 2 uM measured after 48 hrs by MTT assay. The conditions noted are these: Lung. Format: functional, cell-based.
The test system of test [11] is NCI-H460. Description: Potentiation of CDDP-induced apoptosis in human CDDP-resistant NCI-H460 cells assessed as viable cells at 2 uM measured after 48 hrs by annexin-V/PI staining based flow cytometry. Format: functional. The conditions noted are these: NCI-H460, Lung, read-out: Activity.
The subject of test [12] is NCI-H460. The test can be described thus: Potentiation of CDDP-induced apoptosis in human CDDP-resistant NCI-H460 cells assessed as early apoptotic cells at 2 uM measured after 48 hrs by annexin-V/PI staining based flow cytometry. Format: functional, Lung.
In test [13] the test system is NCI-H460. Description: Potentiation of CDDP-induced apoptosis in human CDDP-resistant NCI-H460 cells assessed as late apoptotic cells at 2 uM measured after 48 hrs by annexin-V/PI staining based flow cytometry. The class given is functional, Lung.
Test [14] relates to NCI-H460. The test can be described thus: Potentiation of CDDP-induced apoptosis in human CDDP-resistant NCI-H460 cells assessed as necrotic cells at 2 uM measured after 48 hrs by annexin-V/PI staining based flow cytometry. Format: functional, Lung.
Test [15] relates to NCI-H460. The test can be described thus: Potentiation of CDDP-induced apoptosis in human NCI-H460 cells assessed as viable cells at 2 uM measured after 48 hrs by annexin-V/PI staining based flow cytometry. Conditions: NCI-H460, Lung, read-out: Activity. Format: functional.
Test [16] concerns NCI-H460. The test can be described thus: Potentiation of CDDP-induced apoptosis in human NCI-H460 cells assessed as early apoptotic cells at 2 uM measured after 48 hrs by annexin-V/PI staining based flow cytometry. Format: functional, Lung.
The test system of test [17] is NCI-H460. Description: Potentiation of CDDP-induced apoptosis in human NCI-H460 cells assessed as late apoptotic cells at 2 uM measured after 48 hrs by annexin-V/PI staining based flow cytometry. Format: functional, Lung.
In test [18] the test system is NCI-H460. Description: Potentiation of CDDP-induced apoptosis in human NCI-H460 cells assessed as necrotic cells at 2 uM measured after 48 hrs by annexin-V/PI staining based flow cytometry. Format: functional, Lung.
For test [19], the system named is NCI-H460. The test can be described thus: Induction of apoptosis in human NCI-H460 cells assessed as viable cells at 10 uM after 48 hrs by annexin-V/PI staining based flow cytometry (reference value: 98.42%). The conditions noted are these: NCI-H460, Lung, read-out: Activity. The class given is functional.
The test system of test [20] is NCI-H460. The test can be described thus: Induction of apoptosis in human NCI-H460 cells assessed as early apoptotic cells at 10 uM after 48 hrs by annexin-V/PI staining based flow cytometry (reference value: 0.02%). Format: functional, Lung.
Test [21] relates to NCI-H460. Description: Induction of apoptosis in human NCI-H460 cells assessed as late apoptotic cells at 10 uM after 48 hrs by annexin-V/PI staining based flow cytometry (reference value: 0.02%). The class given is functional, Lung.
The test system of test [22] is NCI-H460. Description: Induction of apoptosis in human NCI-H460 cells assessed as necrotic cells at 10 uM after 48 hrs by annexin-V/PI staining based flow cytometry (reference value: 1.53%). Format: functional, Lung.
Test [23] deals with NCI-H460. Description: Induction of apoptosis in human CDDP-resistant NCI-H460 cells assessed as viable cells at 10 uM after 48 hrs by annexin-V/PI staining based flow cytometry (reference value: 95.44%). Format: functional. The conditions noted are these: NCI-H460, Lung, read-out: Activity.
The test system of test [24] is NCI-H460. The test can be described thus: Induction of apoptosis in human CDDP-resistant NCI-H460 cells assessed as early apoptotic cells at 10 uM after 48 hrs by annexin-V/PI staining based flow cytometry (reference value: 0.03%). Format: functional, Lung.
Test [25] has as its system NCI-H460. The test can be described thus: Induction of apoptosis in human CDDP-resistant NCI-H460 cells assessed as late apoptotic cells at 10 uM after 48 hrs by annexin-V/PI staining based flow cytometry (reference value: 0.03%). The class given is functional, Lung.
The subject of test [26] is NCI-H460. The test can be described thus: Induction of apoptosis in human CDDP-resistant NCI-H460 cells assessed as necrotic cells at 10 uM after 48 hrs by annexin-V/PI staining based flow cytometry (reference value: 0.03%). The class given is functional, Lung.

`O=C1COc2c(CCNCCN(C(=O)CCNCCc3ccc(Cl)c(Cl)c3)C3CCCCC3)ccc(O)c2N1`: the outcome in test [1] and in test [2] was Active. For the same compound, the inhibition entry in [3] and in test [4] was “Active” in each case.

As for `CCC1=C[C@@H]2CN(C1)Cc1c([nH]c3ccccc13)[C@@](C(=O)OC)(c1cc3c(cc1OC)N(C)[C@H]1[C@@](O)(C(=O)OC)[C@H](OC(C)=O)[C@]4(CC)C=CCN5CC[C@]31[C@@H]54)C2`, the Activity result in [5] and in [6] was “Dose-Dependent Effect” in each case.

Regarding `CCN(C(=O)CO)[C@H]1CN(/C(=N\C#N)Nc2cccc(OC(F)F)c2)N=C1c1ccc(Cl)c(Cl)c1`, the outcome in test [7], in test [8], in test [9] and in [10] was inactive. Besides, the figures for the viability at 2 µM in [11] and in test [15] were 8.94% and 0.5%, respectively. The Activity is 5.21% in test [12]; 66.1% in [13]; 19.75% in test [14]; 14.7% in test [16]; 84.74% in test [17]; 0.04% in [18]. Besides, the Activity came to 0.03% in test [20]; 0.26% in test [21]; 2.08% in test [22]; 1.53% in [24]; 7.55% in [25]; 4.72% in test [26]. In addition, the viability at 10 µM stood at 97.6% in [19] and 85.2% in [23].

`CC(=O)O[C@H]1C(=O)[C@@]2(C)[C@H]([C@H](OC(=O)c3ccccc3)[C@]3(O)C[C@H](OC(=O)[C@H](O)[C@@H](NC(=O)c4ccccc4)c4ccccc4)C(C)=C1C3(C)C)[C@]1(OC(C)=O)CO[C@@H]1C[C@@H]2O`: the Activity result in [5] and in [6] was “Dose-Dependent Effect” each time.

As to `CC[C@]1(O)C[C@H]2CN(CCc3c([nH]c4ccccc34)[C@@](C(=O)OC)(c3cc4c(cc3OC)N(C=O)[C@H]3[C@@](O)(C(=O)OC)[C@H](OC(C)=O)[C@]5(CC)C=CCN6CC[C@]43[C@@H]65)C2)C1`, the Activity entry in test [5] and in test [6] was “Dose-Dependent Effect” throughout.
